PG9 binder: binders of HIV-1 gp120 antibody PG9, primary screen, biochemical, TR-FRET; HIV-1 gp120 / PG9 antibody interaction; TR-FRET gp120-PG9 antibody binding; inhibition, % at 6.7 µM; 360,000 compounds, 0.43% hits; in the data active = inhibition above about 8.5%
NR2E3 ag-1: inhibitors of NR2E3-RetCOR corepressor binding, primary screen, NR2E3 agonist project, biochemical, TR-FRET, GST-NR2E3, biotin-RetCOR; Photoreceptor-specific nuclear receptor (Homo sapiens), Q9Y5X4; 320,000 compounds, 0.12% hits; AID 2300, 2010; inhibition of corepressor binding, % at 4.78 µM; 1536-well;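 active = percent inhibition above the cutoff of mean plus 3 SD of all tested compounds, set per screening campaign, cut at about 20% in these data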;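 note: 0% = DMSO wells and 100% = biotin wells as full block of FRET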
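Format: 1536-well format; test system: GST-NR2E3 and biotin-RetCOR proteins; read-out basis: percent inhibition of TR-FRET ratio; timing: 5 h incubation at 4 °C; detection: time-resolved FRET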
rCAG binder: binders of r(CAG) RNA repeats, primary screen, biochemical, fluorescence. r(CAG) RNA repeat, TO-PRO-1 dye displacement fluorescence. inhibition, % at 3 µM. 370,000 compounds, 1.3% hits. AID 651821, 2012;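 active = inhibition above the plate cutoff, the mean of all test compounds on that plate plus 3 SD, cut at about 35% in these data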;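 note: 0% = DMSO alone and 100% = 100 µM mitoxantrone as full dye displacement; higher means more dye released from RNA so lower well fluorescence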
NR1D1 modulator: modulators of Rev-erb alpha DNA binding, primary screen, biochemical, FITC-DNA, fluorescence polarization, uHTS; Rev-erbα–FITC-DNA binding, 90 min; activity, % at 10 µM; 370,000 compounds, 0.79% hits; AID 1259318, 2017;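 active = activity above about 14%, limit read from the data; passing the limit was not always enough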;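 note: 0% = DMSO wells with 35 nM protein and 100% = DMSO wells with 750 nM protein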
Target sequence (P20393 whole entry, looked up): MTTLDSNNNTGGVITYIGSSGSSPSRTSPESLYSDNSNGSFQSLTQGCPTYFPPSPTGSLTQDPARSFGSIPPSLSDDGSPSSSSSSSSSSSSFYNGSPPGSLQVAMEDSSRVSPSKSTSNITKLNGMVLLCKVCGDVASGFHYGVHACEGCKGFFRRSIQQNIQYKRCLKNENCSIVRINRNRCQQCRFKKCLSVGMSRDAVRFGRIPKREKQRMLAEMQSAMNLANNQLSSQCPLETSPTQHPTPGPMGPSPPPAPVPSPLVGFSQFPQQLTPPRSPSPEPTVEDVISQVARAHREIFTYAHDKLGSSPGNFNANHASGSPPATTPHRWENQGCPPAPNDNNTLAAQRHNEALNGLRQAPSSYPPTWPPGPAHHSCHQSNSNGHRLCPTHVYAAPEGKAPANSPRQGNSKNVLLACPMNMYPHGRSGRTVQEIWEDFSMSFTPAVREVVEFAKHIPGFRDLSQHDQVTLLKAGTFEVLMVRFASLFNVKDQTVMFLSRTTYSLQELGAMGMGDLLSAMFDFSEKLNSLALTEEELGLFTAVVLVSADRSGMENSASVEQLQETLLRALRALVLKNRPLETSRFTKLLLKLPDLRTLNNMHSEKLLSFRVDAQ
NR2E3 ag-2: NR2E3 agonists in two-hybrid cells, primary screen, cell-based, luminescence, CHO-S, Gal4-NCOR/VP16-NR2E3 | Photoreceptor-specific nuclear receptor (Homo sapiens), Q9Y5X4 | luciferase | inhibition of corepressor binding, % at 3.98 µM | 360,000 compounds, 0.35% hits | AID 602229, 2012;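 active = inhibition above the mean of all tested compounds plus 3 SD, cut at about 70% in these data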;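 note: 0% = DMSO with NR2E3 transfected cells and 100% = cells lacking NR2E3 construct; higher means lower luciferase signal from less NR2E3 corepressor binding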
rCAG binder conf: small molecules binding CAG repeat RNA – biochemical, fluorescence, confirmation; shares compounds with rCAG binder; r(CAG) RNA repeat, TO-PRO-1 dye displacement fluorescence; inhibition, % at 3 µM; 4,300 compounds, 70% hits; AID 652065, 2013;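 active = inhibition above a per-plate cutoff, the mean inhibition of sample wells plus 3 SD, cut at about 35% in these data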;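 note: loss of TO-PRO-1 fluorescence as compound displaces dye from 1x1 AA loop RNA; 0% = DMSO only wells and 100% = 100 µM mitoxantrone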
DNA CAG counter: displacement of TO-PRO-1 from CAG DNA duplex, counter-screen for rCAG RNA repeat binder project, biochemical, fluorescence, TO-PRO-1 dye, d(CAG) DNA oligo | shares compounds with rCAG binder | d(CAG) DNA oligo TO-PRO-1 dye displacement | inhibition, % at 3 µM | 4,300 compounds, 94% hits | AID 652068, 2013;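 active = inhibition above its plate's cutoff, the mean test-well inhibition plus 3 SD, cut at about 4.8% in these data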;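 note: 0% = DNA dye mix with DMSO and 100% = 100 µM mitoxantrone; hits displace the dye from DNA and so lower well fluorescence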
DNA CAG DR: inhibitors of DNA CAG/GTC TO-PRO-1 complex, dose response, counter-screen for rCAG RNA repeat binder project, biochemical, fluorescence, TO-PRO-1 dye; shares compounds with rCAG binder; DNA CAG/GTC duplex TO-PRO-1 dye displacement fluorescence; IC50, µM; 250 compounds, 20% hits; AID 686960, 2013; in the data active = IC50 below about 10 µM
Numbers without * were called inactive; i = inactive; nt = no result shown. Most compounds without a hit are left out; they make up all but 2.6% or so of the library.

SMILES | PG9 binder | NR2E3 ag-1 | rCAG binder | NR1D1 modulator | NR2E3 ag-2 | rCAG binder conf | DNA CAG counter | others
CC1CCN(C(=O)c2ccc(NS(=O)(=O)c3cccc4cccnc34)cc2)CC1 | 2 | -2 | -2 | -3 | 14 | nt | nt
Cc1ccc(SCC(=O)N2CCOCC2)cc1 | -2 | 0 | 40* | -9 | -18 | 1 | 2
COc1ccc(/C=N/NC(=O)c2[nH]c3ccc(C)cc3c2-c2ccccc2)c(C(=O)O)c1OC | 0 | 1 | 39* | 6 | -27 | 46* | 15*
O=C(NS(=O)(=O)c1ccccc1[N+](=O)[O-])[C@H]1O[C@@H](n2ccc(=O)[nH]c2=O)[C@H](O)[C@@H]1O | 1 | nt | 2 | -1 | nt | nt | nt
COC(=O)c1sc(N2C(=O)C(O)=C(C(=O)c3ccc(C)o3)C2c2ccco2)nc1C (stereo not given) | 0 | 4 | 16 | -5 | -36 | nt | nt
COc1cccc(NS(=O)(=O)c2ccc3c(c2)C2C=CCC2C(c2ccc(C(=O)O)cc2)N3)c1 (stereo not given) | -3 | 3 | 96* | -9 | -27 | 90* | 62*
Cc1ccc2sc(NNC(=O)c3cc(=O)c4ccccc4o3)nc2c1C | -1 | 0 | 75* | 0 | -76 | 86* | 45*
OCC(O)C1OC(c2ccco2)OC(CO)C1O (stereo not given) | -1 | nt | 0 | 1 | -2 | nt | nt
CCn1nc(NS(=O)(=O)c2ccc([N+](=O)[O-])cc2)c2cc3ccc(C)cc3nc21 | -2 | -4 | 53* | 0 | -37 | 37* | 9.6*
CCCCOCCCNC(=O)C[C@H]1C[C@@]2(C(=O)OC)C(=C[C@H](C(C)C)O[C@@H]2C2CC2)N(Cc2ccccc2)C1=O | 1 | nt | 0 | -5 | nt | nt | nt
CN1C(=O)[C@@]2(O[C@H]3c4ccccc4C=CN3C3=C2C(=O)CCC3)c2ccccc21 | 0 | nt | 2 | 1 | nt | nt | nt
CCC(Oc1ccc(C)cc1)C(=O)Nc1ccc(S(=O)(=O)Nc2cc(C)on2)cc1 (stereo not given) | 0 | -2 | 36* | 3 | -14 | 21 | 2
COCCCNC(=O)Cn1nc(Cc2ccncc2)c2ccccc2c1=O | nt | nt | 3 | 1 | nt | nt | nt
CC(C)C[C@@H]1COc2cccc(N3CCCCC3)c2S(=O)(=O)N1 | 0 | nt | -1 | 11 | nt | nt | nt
Cc1ccc(S(=O)(=O)NN2C(=O)/C(=C/c3cccs3)SC2=S)cc1 | -2 | 0 | 63* | -1 | 38 | 55* | 22*
O=C(O)c1cc(Br)ccn1 | 0 | 2 | -1 | -8 | -1 | nt | nt
Oc1nc(Nc2ccc(F)cc2)sc1/C=C1\C=Nc2ccccc21 | -2 | 3 | 48* | 0 | -4 | 25 | 14*
COc1ccc(C2/C(=C(/O)c3ccccc3)C(=O)C(=O)N2c2ccccn2)cc1 (stereo not given) | -2 | -1 | 2 | 2 | -7 | nt | nt
CN1C[C@@H]2[C@@H]3C(=O)N(Cc4ccccc4)C(=O)[C@@H]3[C@](Cc3ccccc3)(C1=O)N2C(=O)c1ccc(C(C)(C)C)cc1 | -1 | nt | -1 | 2 | -9 | nt | nt
Cc1c(Cc2ccccc2)c(=O)oc2cc(OCc3nn[nH]n3)ccc12 | 0 | 1 | 38* | -4 | -21 | 36* | 9.1*
CC(=O)c1ccc(OCc2nnn(CC(=O)NS(=O)(=O)c3ccc(C)cc3)c2-c2ccccc2)cc1 | 0 | nt | 62* | -3 | -25 | 68* | 20*
Cc1ccc(S(=O)(=O)Nc2ccccc2C(=O)Nc2ccc(S(=O)(=O)Nc3nccc(C)n3)cc2)cc1 | 1 | 0 | 59* | -8 | -7 | 55* | 24*
COc1cccc(-c2nn3c(-c4cccc(C)c4)nnc3s2)c1 | 0 | 5 | 6 | 2 | -26 | nt | nt
NNS(=O)(=O)c1ccc2c(c1)Cc1cc(S(=O)(=O)NN)ccc1-2 | -5 | -2 | 42* | 1 | -6 | 6 | 4
COc1ccc(Cl)cc1Nc1nc(-c2sc(NC(=O)CC(C)C)nc2C)cs1 | -1 | 0 | 36* | -5 | 3 | 21 | 14*
SMILES | PG9 binder | NR2E3 ag-1 | rCAG binder | NR1D1 modulator | NR2E3 ag-2 | rCAG binder conf | DNA CAG counter | others
O=S1(=O)CC(N2CCCCC2)CN1Cc1cn(Cc2cccc(Cl)c2)nn1 (stereo not given) | 0 | nt | 0 | 5 | -5 | nt | nt
CCN1CCN(S(=O)(=O)c2ccc(Cl)c(C(=O)N(C)Cc3cccc(Cl)c3Cl)c2)CC1 | -2 | 1 | -7 | 8 | 7 | nt | nt
Cc1cc(C)n2c(Nc3c(C)cccc3C)c(CC(C)C)nc2n1 | 2 | nt | 0 | 4 | -11 | nt | nt
CCOc1cc2c(c3c1C(c1ccccc1)N(S(=O)(=O)c1ccc(C)cc1)C3)C(=O)C=CC2=O (stereo not given) | 5 | nt | 60* | -8 | -26 | 54* | 25*
Cc1ccc(N=C2NC(=O)CS2)cc1 | -2 | -1 | 5 | -2 | 10 | nt | nt
O=C(O)[C@H](Cc1ccccc1)N1C(=O)c2c(Cl)c(Cl)c(Cl)c(Cl)c2C1=O | 1 | 7 | 50* | -2 | -13 | 63* | 28*
COc1ccc(C2=NN(c3ccc(C(=O)O)cc3)C(c3ccc(OC)c(OC)c3)C2)cc1 (stereo not given) | 0 | 1 | 39* | -2 | 7 | 49* | 14*
CCOc1ccc(-n2c(=S)sc3c(=O)n(-c4ccccc4)c(SCC(=O)O)nc32)cc1 | 2 | 2 | 39* | 1 | -11 | 26 | 5.7*
CCOC(=O)c1ccc(NC(=O)c2cc(S(=O)(=O)N3CCOCC3)cn2C)cc1 | -2 | 2 | 2 | 4 | -13 | nt | nt
CCCCC[C@H](O)/C=C/[C@@H]1[C@H]2C/C(=C/CCCC(=O)O)O[C@H]2C[C@H]1O | nt | nt | 3 | 9 | nt | nt | nt
Cc1ccc(-c2nn(CCC(=O)O)cc2/C=C\C(=O)c2ccc(Br)cc2)cc1 | 0 | 5 | 68* | 3 | 45 | 74* | 32* | DNA CAG DR=i
O=Cc1ccccc1C=O | nt | nt | nt | -3 | nt | nt | nt
COc1cc(/C=C2\SC(=O)N(CC(=O)Nc3cccc(C)c3)C2=O)ccc1OC(C)C(=O)O (stereo not given) | -1 | 3 | 54* | 1 | -12 | 44* | 14*
COc1cccc(/C=C(/C#N)c2ccc(F)cc2)c1OCc1cccc(C(=O)O)c1 | -4 | 0 | 51* | 4 | -61 | 49* | 15*
Cc1ccc(C(=O)C2CCN(CC(=O)NCc3cccs3)CC2)cc1 | nt | nt | 5 | 1 | nt | nt | nt
